Assay results published in the RNAGym collection of RNA variant scans (doi:10.1002/anie.201605470).

B1: Osa-1-4 twister ribozyme (parent)
chain: CCGCCUAACACUGCCAAUGCCGGUCCCAAGCCCGGAUAAAAGUGGAGGGGGCGG

Variants of: B1
Assay: self-cleavage, relative activity (ratio to wild type); higher = more cleavage; co-transcriptional
Method in brief: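 A DNA template for a 54-nucleotide Oryza sativa twister ribozyme was synthesised with 97 % wild-type base and 1 % of each other base at the 48 positions downstream of the cleavage site. It was transcribed in vitro for 2 h at 37 °C, allowing co-transcriptional self-cleavage, then reverse-transcribed with a template-switching oligonucleotide, PCR-amplified and deep-sequenced. Cleavage status was scored from reads with or without upstream sequence. Relative activity is fraction cleaved normalised to wild type.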

Variant | self-cleavage
A36G G44A | 1.01
A36G G44C | 0.97
A36G G44U | 0.97
A36G G49U | 0.27
A36G G49C | 0.08
A36G G49A | 0.24
A36G C27U | 0.32
A36G C27G | 0.13
A36G C27A | 0.38
A36G G47A | 0.54
A36G G47C | 0.2
A36G G47U | 0.47
A36U C20G | 0.19
A36U C20A | 0.82
A36U C20U | 0.99
U37C | 1.04
U37A | 0.79
U37G | 1.03
A36G U24C | 0.44
A36G U24G | 0.04
A36G U24A | 0.52
A36U C32G | 0.12
A36U C32U | 0.15
A36U C32A | 0.13

Variant | self-cleavage
A36G G50A | 0.76
A36G G50U | 1.04
A36G G50C | 1.04
A36U G23A | 0.72
A36U G23U | 0.18
A36U G23C | 0.05
U37G U43C | 0.52
U37G U43A | 0.93
A36U A7C | 0.04
A36U A7U | 0.07
A36U A7G | 0.38
A36U G51C | 0.16
A36U G51A | 0.84
A36U G51U | 0.52
A36C G19A | 0.76
A36C G19U | 0.82
A36C G19C | 0.56
A36U A38G | 1
A36U A38C | 1.02
A36U A38U | 0.97
A36U U18A | 0.97
A36U U18C | 0.98
A36U U18G | 0.88
A36G G54U | 0.98

Variant | self-cleavage
A36G G54A | 1.04
A36G G54C | 1.01
A36G G53C | 0.13
A36G G53A | 0.95
A36G G53U | 0.61
A36U G30U | 0.04
A36U G30A | 0.03
A36U G30C | 0.06
A36G A41G | 0.89
A36G A41U | 0.99
A36G A41C | 0.97
A36G A40G | 0.95
A36G A40C | 0.1
A36G A40U | 0.96
A36U G44C | 1.03
A36U G44A | 0.97
A36U G44U | 0.96
A36U C9U | 0.83
A36U C9G | 0.9
A36U C9A | 0.47
U37C U43G | 0.66
U37C U43C | 0.38
U37C U43A | 0.96
A36U U43G | 0.64

Variant | self-cleavage
A36U U43A | 0.99
A36U U43C | 0.38
A36C U24A | 0.06
A36C U24C | 0.07
A36C U24G | 0.03
A36U U24A | 0.27
A36U U24C | 0.45
A36U U24G | 0.03
A36G A7C | 0.05
A36G A7U | 0.1
A36G A7G | 0.5
A36C G30C | 0.05
A36C G30U | 0.03
A36C G30A | 0.02
A36G G45C | 0.07
A36G G45A | 0.54
A36G G45U | 0.21
A36G G30C | 0.05
A36G G30A | 0.05
A36G G30U | 0.05
A36U G48A | 0.12
A36U G48U | 0.08
A36U G48C | 0.09
A36U G50C | 1.06

Variant | self-cleavage
A36U G50A | 0.87
A36U G50U | 1.03
A36U G47C | 0.13
A36U G47U | 0.31
A36U G47A | 0.32
A36U A41G | 0.68
A36U A41C | 0.99
A36U A41U | 1.02
A36G C20G | 0.12
A36G C20U | 0.99
A36G C20A | 0.87
A36C G45U | 0.05
A36C G45A | 0.07
A36C G45C | 0.04
A36G C21G | 0.1
A36G C21U | 1.02
A36G C21A | 0.64
A36G C33U | 0.94
A36G C33A | 0.14
A36G C33G | 0.09
A36G C15A | 0.85
A36G C15G | 0.84
A36G C15U | 0.89
A36G C14U | 0.88

Variant | self-cleavage
A36G C14A | 0.19
A36G C14G | 0.37
A36G A46G | 0.11
A36G A46C | 0.08
A36G A46U | 0.1
A36G G23A | 0.62
A36G G23U | 0.13
A36G G23C | 0.07
A36G A8G | 0.66
A36G A8U | 0.53
A36G A8C | 0.1
A36U U37C | 1.07
A36U U37G | 1.05
A36U U37A | 1.01
A36C G47U | 0.07
A36C G47C | 0.06
A36C G47A | 0.07
A36G C31G | 0.16
A36G C31U | 1.01
A36G C31A | 0.04
A36U G45C | 0.05
A36U G45A | 0.46
A36U G45U | 0.13
A36G A38U | 1.01

Variant | self-cleavage
A36G A38G | 0.99
A36G A38C | 1.07
A36U G22U | 0.9
A36U G22A | 1.05
A36U G22C | 0.19
A36U A46G | 0.09
A36U A46C | 0.08
A36U A46U | 0.08
A36G G51C | 0.18
A36G G51U | 0.37
A36G G51A | 0.78
A36C G35U | 0.95
A36C G35C | 0.75
A36C G35A | 0.94
A36U A39U | 0.91
A36U A39G | 0.98
A36U A39C | 0.99
A36U G19C | 0.67
A36U G19A | 0.48
A36U G19U | 0.93
A36U G54C | 0.96
A36U G54U | 1.02
A36U G54A | 1.01
